Screening results deposited in PubChem BioAssay by several laboratories.
HSF1 inh: HSF1 inhibition. NIH3T3-HGL HSE-luciferase, MG132-induced, luminescence 8 h; stronger effect = lower value. activity change, negative = inhibition, % at 7.5 µM (by protocol). hit rate 0.77% among 300,000. AID 2098;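 active = more than half of replicate wells show activity change below -50%, luminescence cut by over half; inconclusive = some wells, but at most half, below -50%; inactive = no replicate well below -50%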;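 also: luciferase reports HSF-1 transcriptional activity via heat shock element; 0% = median of DMSO wells and -100% = zero luminescence signal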
core dimer inh: blocks dimerization of HCV core protein | hit rate 0.33% among 300,000 | AID 1899 | TR-FRET GST/Flag-core106 dimerization, 1536-well | inhibition, % at 5 µM;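 active = inhibition above the mean of all tested compounds plus 3 SD, set per screening campaign, cut at about 45% in these data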
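Assay system – GST-tagged and Flag-tagged HCV core protein residues 1-106 · Quantity – core106 proteins, GST 13.5 nM and Flag 17 nM · Benchmarks – unlabelled core106 and no-GST-core106 wells · Read-out basis – percent inhibition of core106 dimerization signal · Detection – time-resolved FRET, ex 340 nm, em 617 and 671 nm · Schedule – 4 h at 22.5 °C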
AI-2 QS modul: modulators of Vibrio harveyi AI-2 quorum sensing system. Vibrio harveyi JMH597 AI-2 luminescence/OD600 ratio, 9 h; stronger effect = lower value; strain lacks LuxN and CqsS sensors; 0 = neutral-control median. activity change, % at 7.5 µM. hit rate 0.4% among 300,000; in the data active = activity change below about -75%, passing the limit was not always enough; inconclusive = no clear call, values can overlap the other calls;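 also: luminescence divided by OD600 gain over 9 h not by final OD600 alone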
PHOSPHO1 block: blocks human PHOSPHO1 phosphatase activity | hit rate 1.1% among 290,000 | Q8TCT1 | recombinant PHOSPHO1, absorbance phosphatase assay | inhibition, % at 13.3 µM; in the data active = inhibition above about 60%
Target sequence (Q8TCT1 whole entry, looked up): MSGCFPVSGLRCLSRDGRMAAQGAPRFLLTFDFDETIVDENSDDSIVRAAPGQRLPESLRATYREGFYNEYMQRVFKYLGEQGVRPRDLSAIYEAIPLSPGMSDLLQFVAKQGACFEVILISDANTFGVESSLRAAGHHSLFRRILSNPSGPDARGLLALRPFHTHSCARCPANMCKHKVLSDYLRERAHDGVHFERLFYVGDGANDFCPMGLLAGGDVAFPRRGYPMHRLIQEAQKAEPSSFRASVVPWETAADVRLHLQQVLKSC
ALR H2O2 inh: blocks human ALR sulfhydryl oxidase activity; hit rate 3.8% among 290,000; P55789; AID 485317; inhibition, % (concentration not given with the values); purified ALR, DTT oxidation, H2O2 HRP-luminol luminescence;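 active = mean replicate inhibition above about 79%, with every replicate also reaching it, limit read from the data; inconclusive = only one of the two criteria met; inactive = mean below limit and not every replicate reaching it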
Target sequence (P55789 whole entry, looked up): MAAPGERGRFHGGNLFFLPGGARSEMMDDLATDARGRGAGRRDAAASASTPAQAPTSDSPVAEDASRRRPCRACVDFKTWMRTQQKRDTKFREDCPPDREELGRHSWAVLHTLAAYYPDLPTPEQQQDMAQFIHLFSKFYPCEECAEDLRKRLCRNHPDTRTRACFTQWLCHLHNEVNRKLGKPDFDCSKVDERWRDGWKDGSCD
HSF-1 act: increases HSF-1 driven luciferase reporter signal; NIH3T3-HGL HSF-1 luciferase reporter, MG132, 8 h; 100% = twice DMSO control signal; hit rate 1.7% among 300,000; activation, % at 9 µM;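 active = mean replicate activation of at least 50% with a set share of replicates each reaching 50%; inconclusive = only one of those two conditions met; inactive = mean below 50% and too few replicates reaching it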;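 also: 0% = median of the neutral control wells and 100% = twice that signal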
Starred values were filed as active, the others as inactive; ? = inconclusive; / = no result shown. Rows were chosen to be rich in hits. Some 6.8% of all compounds tested hit in one or more screens of this group.

SMILES | HSF1 inh | core dimer inh | AI-2 QS modul | PHOSPHO1 block | ALR H2O2 inh | HSF-1 act
Nc1nc(SCC(=O)Nc2ccc([N+](=O)[O-])cc2)n[nH]1 | -11 | -2 | -4 | 28 | 97* | 1
Cc1ccc(-n2cnc3sc(C)c(C)c3c2=O)cc1 | 23 | -1 | 10 | 38 | -2 | 59*
O=c1/c(=C\c2cc([N+](=O)[O-])cc([N+](=O)[O-])c2O)sc2nc3ccccc3n12 | / | 13 | / | 67* | -21 | /
Cc1noc(NS(=O)(=O)c2ccc(NC(=O)Cc3ccc([N+](=O)[O-])cc3)cc2)c1C | 1 | 35 | 47 | 38 | 72 | -8
COc1ccc(CCNC(=O)Cc2ccc(NC3=NC4CS(=O)(=O)CC4S3)cc2)c(OC)c1 (configuration not stated) | -3 | 2 | 1 | 33 | -19 | -15
Cc1cccc(C)c1NC(=O)CSc1nnc(-c2ccco2)c(-c2ccco2)n1 | -2 | 72* | 1 | -62 | 99* | -6
CC1CC(C)CN(S(=O)(=O)c2cccc3cccnc23)C1 (configuration not stated) | -4 | 6 | 3 | 37 | 92* | 1
O=C(CSCc1ccccc1Cl)N1CCN(c2ccccn2)CC1 | 2 | 3 | 29 | 17 | 99* | 21
Cc1[nH]nc2c1C(c1ccco1)C(C#N)=C(N)O2 (configuration not stated) | 8 | 1 | 7 | 12 | 9 | -9
Cc1ccccc1NC(=S)c1nc2ccccc2[nH]1 | 33 | -7 | 32 | -8 | 21 | 67*
O=C(CCN1CCCCC1)c1ccccc1 | -3 | 1 | 13 | 13 | 47 | 14
Cc1ccc(NC(=O)NC(=O)CN2CCC(C(N)=O)CC2)c(C)c1 | / | / | / | / | -2 | /
CN(C(=O)CS(=O)(=O)c1cccc(Cl)c1)c1ccccc1 | -4 | -1 | 11 | 8 | -2 | 8
CCOC(=O)c1nnn(-c2nonc2-n2cccc2)c1-c1cccc([N+](=O)[O-])c1 | -5 | 8 | -7 | 32 | -15 | 0
C=CCOc1ccc2nnc(C)n2n1 | 5 | 0 | 13 | -13 | -2 | 30
CC(C)c1cc(Nc2cccc(O)c2)cc(C(C)C)c1O | -4 | 53* | 29 | 48 | -4 | -13
Clc1ccc(-c2nn3c(C4COc5ccccc5O4)nnc3s2)cc1 (configuration not stated) | -3 | 24 | -19 | 92* | -7 | 0
O=C(NCC(=O)N1CCN(S(=O)(=O)/C=C/c2ccccc2)CC1)c1ccc(Cl)cc1 | 4 | 0 | 19 | 33 | -2 | 9
Oc1ccc(N=Nc2ccc(Br)cc2)c(O)c1 | 10 | -18 | 2 | -23 | 99* | 5
CC1=C(C(N)=O)C(c2ccccc2[N+](=O)[O-])n2ncnc2N1 (configuration not stated) | 2 | -5 | 30 | 14 | -11 | -9
CCC(C)(C)NC(=O)C(c1ccccc1Cl)N(Cc1cccnc1)C(=O)CCC(=O)Nc1cc(C)on1 (configuration not stated) | -1 | -2 | 23 | 32 | -2 | 10
COCCCNC(=O)CCn1c(=O)c2ccccc2n(CC(=O)Nc2cc(Cl)ccc2C)c1=O | 45 | -7 | 8 | 20 | 1 | 83*
CCOC(=O)Cc1csc(NC(=O)c2sc3nc4cc(C)ccc4cc3c2N)n1 | 4 | -9 | 12 | -8 | 5 | -1
Cc1ccc(NC(=S)N/N=C/c2cccn2Cc2ccccc2F)cc1 | 2 | 11 | 27 | 44 | 0 | 4
COc1cccc(-c2nc(CS(=O)(=O)CC(=O)N3CCc4ccccc4C3)c(C)o2)c1 | 2 | 4 | 14 | 2 | 33 | -3
SMILES | HSF1 inh | core dimer inh | AI-2 QS modul | PHOSPHO1 block | ALR H2O2 inh | HSF-1 act
CC(OC(=O)CNC(=O)c1ccc(Cl)c(Cl)c1)C(=O)N1CCOCC1 (configuration not stated) | -3 | 0 | 15 | / | -7 | -1
COc1ccc(NC(=O)CN2CCN(c3nc(-c4cccc(OC)c4)cs3)CC2)cc1 | 0 | 5 | 6 | 1 | 99* | 2
O=C(CSc1nc(O)cc(=O)[nH]1)N1CCCc2ccccc21 | 1 | 6 | 35 | -29 | 99* | -2
C/C(=N\NC(=O)c1c(C)nc2ccccn12)c1ccco1 | -6 | -3 | 21 | 28 | 0 | 1
COc1ccc2[nH]cc(CCNC(=O)C3CCCCC3)c2c1 | 6 | -1 | 12 | / | -7 | -10
O=C(C1CCC1)N1CCc2cc(S(=O)(=O)N3CCN(c4ccccn4)CC3)ccc21 | 25 | 20 | 14 | -36 | -1 | 63*
COc1ccc2[nH]c(C(=O)O)c(NS(=O)(=O)c3ccc(F)cc3)c2c1 | -5 | 6 | 21 | 22 | 90* | -23
COc1ccc(CCC(=O)N2CCCC(Nc3ccc(C)c(C)c3)C2)cc1OC (configuration not stated) | 1 | 6 | -5 | 14 | 99* | -6
OC(c1ccccc1)(c1ccc(F)cc1)C(c1ccccc1)N1CCOCC1 (configuration not stated) | 2 | 9 | 19 | 14 | -2 | 9
O=C(N/N=C\c1cn(-c2ccccc2)nc1-c1ccccc1)c1ccc2c(c1)OCO2 | 13 | 19 | -6 | 9 | 1 | 16
C=C(C)C(=O)Nc1cccc(C2=NOC3(C2)C[C@@H](C(N)=O)N(C(=O)[C@H]2CCC(=O)N2)C3)c1 (some centres not stated) | -2 | 81* | 11 | 44 | -3 | -4
CCc1ccc(OC2=NS(=O)(=O)c3ccccc32)cc1 | -1 | / | 14 | 8 | / | 2
CN1/C(=C/C=N/n2cnnc2)C(C)(C)c2ccccc21 | -2 | -3 | 29 | -7 | 94* | 2
COCCCNC(=S)N1CCN(C)CC1 | -1 | 1 | 17 | 39 | -2 | 2
CCCc1nc(SCC(=O)Nc2ccc(N3CCOCC3)cc2)c2ccccc2n1 | 0 | 6 | 27 | -16 | 99* | -11
CC(Oc1ccccc1)C(=O)N1CCN(C(=O)C(C)Oc2ccccc2)CC1 (configuration not stated) | -5 | 8 | 25 | 30 | / | -14
CCCCN(CCCC)C(=S)NC(=O)c1ccccc1Cl | -8 | -9 | 2 | 1 | 3 | 6
CCOc1ccc(C2CC(c3ccc(CC)cc3)Nc3nc(N)nn32)cc1 (configuration not stated) | 1 | 2 | 14 | -6 | / | 2
O=C(CSc1ncn[nH]1)CSc1ncn[nH]1 | -23 | -4 | 40 | -5 | 94* | -37
S=C1SCN(Cc2ccccn2)CN1Cc1ccco1 | / | -5 | 16 | 94* | 3 | /
Cc1ccc(SC[C@H](CC(C)C)N2CCN(CCc3ccccc3)CCC2=O)cc1 | 13 | / | 10 | -12 | / | 22
